The test system of one assay is Bel-7402. Nature of the assay: Cytotoxicity against human Bel7402 cells by MTT assay. Type of assay: functional, cell-based. The essentials: (§1)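 MTT cytotoxicity assay on five human carcinoma lines: A549 (lung), Bel-7402 (liver), BGC-823 (stomach), HCT-8 (colon) and A2780 (ovarian). The assay was run following a published procedure. The read-out is an IC50.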
A general note: Tetrazolium dyes change colour on reduction, which living cells bring about.

The next assay relates to A549. Description: Cytotoxicity against human A549 cells by MTT assay. Type of assay: functional, cell-based. The essentials: as §1
Another assay has as its system HCT-8. Nature of the assay: Cytotoxicity against human HCT8 cells by MTT assay. The class given is functional, cell-based. The essentials: as §1
For the next assay, the system named is BGC-823. Nature of the assay: Cytotoxicity against human BGC823 cells by MTT assay. The class given is functional, cell-based. In outline: as §1
For another assay, the system named is A2780. Description: Cytotoxicity against human A2780 cells by MTT assay. The class given is functional, cell-based. The essentials:
as §1

A further assay relates to RAW264.7. Description: Inhibition of LPS-induced nitric oxide production in mouse RAW264.7 cells at 5 uM. The class given is functional.

By IC50 is commonly meant the point on the concentration scale where inhibition reaches its midpoint. A word on the inhibition: it is the change of the read-out against control, counted positive when it falls. Lower therefore signals little suppression.

Each structure is given as a SMILES string.

On to `CC(=O)OC[C@@]12[C@@H](OC(=O)/C=C\c3ccccc3)CC[C@](C)(O)[C@]13OC(C)(C)[C@H](C(=O)[C@H]2OC(=O)c1cccnc1)[C@H]3O` (relative stereo) [TRIPTERSININ B], for which the IC50 in the assay on Bel-7402, in the assay on A549, in the assay on HCT-8, in the assay on BGC-823 and in the assay on A2780 was over 1 µM throughout.

Regarding `CC(=O)OC[C@]12[C@H](OC(C)=O)[C@H](OC(C)=O)[C@@H]3[C@@H](OC(C)=O)[C@@]14O[C@@]3(C)COC(=O)c1cnccc1C(C)C(C)C(=O)O[C@@H]([C@H](O)[C@@H]2OC(C)=O)[C@]4(C)O` (some centres not stated) [WILFORDININE A], the IC50 with Bel-7402, in the assay on A549, in the assay with HCT-8, with BGC-823 and with A2780 was over 1 µM in each case. This molecule came in with an inhibition at 5 µM with RAW264.7 of 59%.

`CC(=O)OC[C@]12[C@H](OC(C)=O)[C@H](OC(C)=O)[C@@H]3[C@@H](OC(C)=O)[C@@]14O[C@@]3(C)COC(=O)c1cccnc1CCC(C)(O)C(=O)O[C@@H]([C@H](OC(=O)c1ccco1)[C@@H]2OC(C)=O)[C@]4(C)O` (some centres not stated) [WILFORTRINE]: the IC50 with Bel-7402, in the assay on A549, in the assay on HCT-8, in the assay on BGC-823 and in the assay on A2780 was over 1 µM each time.

On to `CC(=O)OC[C@]12[C@H](OC(C)=O)[C@H](OC(C)=O)[C@@H]3[C@@H](OC(C)=O)[C@@]14O[C@@]3(C)COC(=O)c1cccnc1CCC(C)C(=O)O[C@@H]([C@H](OC(C)=O)[C@@H]2OC(C)=O)[C@]4(C)O` (some centres not stated) [EUONINE], for which the IC50 in the assay with Bel-7402, in the assay with A549, in the assay on HCT-8, with BGC-823 and with A2780 was over 1 µM each time. In the assay with RAW264.7, this molecule had an inhibition at 5 µM of 54.7%.

Regarding `CC(=O)OC[C@]12[C@@H](OC(C)=O)[C@H](OC(C)=O)[C@@H]3[C@@H](OC(C)=O)[C@@]14O[C@@]3(C)COC(=O)c1cnccc1CCC(C)C(=O)O[C@@H]([C@H](OC(C)=O)[C@@H]2OC(C)=O)[C@]4(C)O` (some centres not stated) [WILFORDININE E], the IC50 in the assay on Bel-7402, in the assay with A549, with HCT-8, in the assay with BGC-823 and with A2780 was over 1 µM each time.

As for `CC(=O)OC[C@]12[C@H](OC(C)=O)[C@H](OC(C)=O)[C@@H]3[C@@H](OC(C)=O)[C@@]14O[C@@]3(C)COC(=O)c1cccnc1C(C)C(C)C(=O)O[C@@H]([C@H](OC(C)=O)[C@@H]2OC(C)=O)[C@]4(C)O` (some centres not stated) [EUONYMINE], the IC50 in the assay with Bel-7402, in the assay with A549, with HCT-8, in the assay on BGC-823 and with A2780 was over 1 µM each time.

As for `CC(=O)O[C@@H]1[C@@H]2[C@@H](OC(C)=O)[C@@]34O[C@@]2(C)COC(=O)c2cnccc2C(C)C(C)(O)C(=O)O[C@@H]([C@H](OC(C)=O)[C@H](OC(C)=O)[C@@]3(COC(=O)c2ccco2)[C@@H]1OC(C)=O)[C@]4(C)O` (some centres not stated) [HYPOGLAUNINE A], the IC50 in the assay on Bel-7402, in the assay with A549, with HCT-8, in the assay on BGC-823 and with A2780 was over 1 µM each time.

With `C/C=C(\C)C(=O)O[C@H]1[C@H](OC(C)=O)[C@@H]2[C@@H](OC(=O)c3cccnc3)[C@@]3(OC2(C)C)[C@@]1(COC(C)=O)[C@@H](OC(C)=O)CC[C@]3(C)O` (relative stereo), the IC50 in the assay on Bel-7402, with A549, in the assay on HCT-8, in the assay on BGC-823 and in the assay on A2780 was over 1 µM throughout.

As for `CC(=O)OC[C@]12[C@H](OC(C)=O)[C@H](OC(C)=O)[C@@H]3[C@@H](OC(C)=O)[C@@]14O[C@@]3(C)COC(=O)c1cnccc1C(C)C(C)C(=O)O[C@@H]([C@H](OC(C)=O)[C@@H]2OC(C)=O)[C@]4(C)O` (some centres not stated) [PERITASSIN A], the IC50 with Bel-7402, in the assay with A549, in the assay with HCT-8, in the assay on BGC-823 and in the assay with A2780 was over 1 µM each time. Further, the inhibition at 5 µM in the assay on RAW264.7 was 48.2%.

Consider `CC(=O)OC[C@@]12[C@@H](OC(=O)/C=C/c3ccccc3)CC[C@](C)(O)[C@]13OC(C)(C)[C@H]([C@@H](OC(C)=O)[C@H]2OC(=O)c1cccnc1)[C@H]3O` (relative stereo) [TRIPTERSININ C], for which the IC50 in the assay on Bel-7402, in the assay on A549, in the assay with HCT-8, in the assay on BGC-823 and with A2780 was over 1 µM throughout.

In the case of `CC(=O)OC[C@@]12[C@@H](OC(=O)/C=C\c3ccccc3)CC[C@](C)(O)[C@]13OC(C)(C)[C@H]([C@@H](OC(C)=O)[C@H]2OC(=O)c1cccnc1)[C@H]3O` (relative stereo) [TRIPTERSININ D], the IC50 in the assay on Bel-7402, in the assay on A549, in the assay with HCT-8, with BGC-823 and in the assay with A2780 was over 1 µM in each case.

For `CC(=O)O[C@@H]1[C@@H]2[C@@H](O)[C@@]34O[C@@]2(C)COC(=O)c2cnccc2C(C)C(C)(O)C(=O)O[C@@H]([C@H](OC(C)=O)[C@H](OC(C)=O)[C@@]3(COC(=O)c2ccoc2)[C@@H]1OC(C)=O)[C@]4(C)O` (some centres not stated) [HYPOGLAUNINE E], the IC50 in the assay with Bel-7402, in the assay with A549, in the assay with HCT-8, with BGC-823 and in the assay with A2780 was over 1 µM throughout.

As to `CC(=O)OC[C@@]12[C@@H](OC(C)=O)CC[C@](C)(O)[C@]13OC(C)(C)[C@H]([C@@H](OC(C)=O)[C@H]2OC(=O)c1ccoc1)[C@H]3OC(=O)c1cccnc1` (relative stereo) [TRIPTERSININ F], the IC50 in the assay with Bel-7402, with A549, in the assay on HCT-8, in the assay on BGC-823 and in the assay on A2780 was over 1 µM in each case.

Regarding `CC(=O)OC[C@@]12[C@@H](OC(=O)c3ccoc3)CC[C@](C)(O)[C@]13OC(C)(C)[C@H]([C@@H](OC(C)=O)[C@H]2OC(=O)c1ccoc1)[C@H]3OC(C)=O` (relative stereo) [TRIPTERSININ K], the IC50 with Bel-7402, in the assay on A549, in the assay with HCT-8, in the assay on BGC-823 and in the assay with A2780 was over 1 µM throughout. This molecule came in with an inhibition at 5 µM in the assay on RAW264.7 of 49.9%.

Regarding `CC(=O)OC[C@@]12[C@@H](OC(=O)c3ccoc3)CC[C@](C)(O)[C@]13OC(C)(C)[C@H]([C@@H](OC(C)=O)[C@H]2OC(=O)c1ccoc1)[C@H]3O` (relative stereo) [TRIPTERSININ I], the IC50 in the assay with Bel-7402, in the assay on A549, in the assay on HCT-8, in the assay on BGC-823 and with A2780 was over 1 µM throughout. The same molecule yielded an inhibition at 5 µM in the assay with RAW264.7 of 45.5%.

In the case of `CC(=O)OC[C@@]12[C@@H](OC(C)=O)CC[C@](C)(O)[C@]13OC(C)(C)[C@H]([C@@H](OC(=O)c1cccnc1)[C@H]2OC(=O)c1ccoc1)[C@H]3OC(C)=O` (relative stereo) [TRIPTERSININ G], the IC50 with Bel-7402, with A549, with HCT-8, in the assay on BGC-823 and with A2780 was over 1 µM in each case.

Turning to `CC(=O)OC[C@@]12[C@@H](OC(=O)/C=C/c3ccccc3)CC[C@](C)(O)[C@]13OC(C)(C)[C@H](C(=O)[C@H]2OC(=O)c1cccnc1)[C@H]3O` (relative stereo) [TRIPTERSININ A], the IC50 in the assay on Bel-7402, in the assay on A549, in the assay on HCT-8, in the assay with BGC-823 and in the assay on A2780 was over 1 µM in each case. In the assay on RAW264.7, this molecule showed an inhibition at 5 µM of 47.3%.

Turning to `CC(=O)OC[C@@]12[C@@H](OC(=O)c3ccoc3)CC[C@](C)(O)[C@]13OC(C)(C)[C@H]([C@@H](OC(=O)c1cccnc1)[C@H]2OC(=O)c1ccoc1)[C@H]3OC(C)=O` (relative stereo) [TRIPTERSININ H], the IC50 with Bel-7402, in the assay with A549, in the assay with HCT-8, in the assay with BGC-823 and in the assay on A2780 was over 1 µM each time.

In the case of `CC(=O)OC[C@@]12[C@@H](OC(=O)/C=C\c3ccccc3)CC[C@](C)(O)[C@]13OC(C)(C)[C@H]([C@@H](OC(C)=O)[C@H]2OC(=O)c1cccnc1)[C@H]3OC(C)=O` (relative stereo) [TRIPTERSININ E], the IC50 in the assay with Bel-7402, with A549, with HCT-8, with BGC-823 and in the assay on A2780 was over 1 µM throughout.

As to `C[C@@H]1C[C@H]2[C@@H]3CCC4=CC(=O)C=C[C@]4(C)[C@@]3(F)[C@@H](O)C[C@]2(C)[C@@]1(O)C(=O)CO` [DEXAMETHASONE], in the assay with RAW264.7, at 5 µM the inhibition was 70.4%.

For the molecule `CC(=O)OC[C@@]12[C@@H](OC(C)=O)CC[C@](C)(O)[C@]13OC(C)(C)[C@H]([C@@H](O)[C@H]2OC(=O)c1ccoc1)[C@H]3OC(=O)c1ccoc1` (relative stereo) [TRIPTERSININ J], the IC50 in the assay on Bel-7402, in the assay on A549, with HCT-8, in the assay on BGC-823 and in the assay on A2780 was over 1 µM in each case.

For the origin of these results see ChEMBL document CHEMBL2331283, “Anti-inflammatory sesquiterpene derivatives from the leaves of Tripterygium wilfordii” (J Nat Prod, 2013).
